Experiments:
[1] = test system: Ub-PCNA in H1299 cells; assay: Western blot of monoubiquitinated PCNA; type: cell-based, human; conditions: 4 hr; for change in Ub-PCNA (in words): H1299 cells, 1, 5, and 25 µM; for lowest concentration at which an increase in Ub-PCNA was observed: H1299 cells
[2] = test system: 451 kinases; conditions: cited from earlier work
[3] = test system: small panel of DUBs; conditions: cited from earlier work
[4] = test system: H1299 cells; assay: Colony formation assay in H1299 cells; type: cell-based, human; conditions: for effect on cell survival (in words) / reduction of colony formation: H1299 cells, 5 μM, 7 days; for reduction of colony formation: relative to DMSO
[5] = molecular target: USP1/UAF1 (Homo sapiens, UniProt O94782); assay: USP1/UAF1 quantitative high-throughput screening; type: biochemical
Sequence of USP1/UAF1 (O94782 whole entry): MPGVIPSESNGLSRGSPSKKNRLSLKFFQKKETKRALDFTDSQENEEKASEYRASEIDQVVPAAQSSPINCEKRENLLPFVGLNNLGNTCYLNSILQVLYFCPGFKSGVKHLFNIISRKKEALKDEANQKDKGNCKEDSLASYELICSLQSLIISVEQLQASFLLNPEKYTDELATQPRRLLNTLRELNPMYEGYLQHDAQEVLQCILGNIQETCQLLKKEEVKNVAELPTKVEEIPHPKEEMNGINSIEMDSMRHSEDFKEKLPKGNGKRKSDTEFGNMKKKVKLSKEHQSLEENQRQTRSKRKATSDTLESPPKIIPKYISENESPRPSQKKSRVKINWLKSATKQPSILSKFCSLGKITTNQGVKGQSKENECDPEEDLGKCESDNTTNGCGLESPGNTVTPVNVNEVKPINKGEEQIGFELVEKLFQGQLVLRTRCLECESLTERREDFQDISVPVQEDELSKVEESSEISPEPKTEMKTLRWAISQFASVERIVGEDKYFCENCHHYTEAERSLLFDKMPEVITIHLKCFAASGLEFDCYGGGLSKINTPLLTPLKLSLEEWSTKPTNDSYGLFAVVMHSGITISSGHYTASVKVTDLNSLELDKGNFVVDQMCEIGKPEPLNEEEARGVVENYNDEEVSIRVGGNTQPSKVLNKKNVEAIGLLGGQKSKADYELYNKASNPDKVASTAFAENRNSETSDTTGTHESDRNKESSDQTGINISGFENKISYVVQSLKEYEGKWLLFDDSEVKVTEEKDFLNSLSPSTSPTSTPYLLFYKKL
Sequence of USP1/UAF1 (Q8TAF3 whole entry partner): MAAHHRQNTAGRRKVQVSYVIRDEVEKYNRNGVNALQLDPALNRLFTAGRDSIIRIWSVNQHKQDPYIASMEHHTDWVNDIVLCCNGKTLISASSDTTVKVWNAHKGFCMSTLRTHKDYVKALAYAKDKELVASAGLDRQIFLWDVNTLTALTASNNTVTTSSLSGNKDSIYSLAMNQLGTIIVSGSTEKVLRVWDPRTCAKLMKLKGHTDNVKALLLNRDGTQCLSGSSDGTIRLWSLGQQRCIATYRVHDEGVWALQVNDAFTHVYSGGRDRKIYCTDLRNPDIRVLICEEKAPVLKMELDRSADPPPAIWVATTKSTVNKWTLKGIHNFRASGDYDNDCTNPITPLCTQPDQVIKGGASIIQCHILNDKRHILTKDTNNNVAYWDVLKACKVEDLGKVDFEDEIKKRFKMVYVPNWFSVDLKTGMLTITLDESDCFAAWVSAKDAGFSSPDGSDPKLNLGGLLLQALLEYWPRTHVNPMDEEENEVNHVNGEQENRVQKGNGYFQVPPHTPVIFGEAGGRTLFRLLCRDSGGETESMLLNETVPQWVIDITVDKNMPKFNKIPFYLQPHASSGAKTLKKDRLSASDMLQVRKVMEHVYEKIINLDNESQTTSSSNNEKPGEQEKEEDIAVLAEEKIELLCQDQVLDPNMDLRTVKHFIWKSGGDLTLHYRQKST

[6] = Aqueous chemical stability; type: physicochemical; conditions: aqueous solution at room temperature
[7] = Mouse plasma stability; type: in vitro ADME
[8] = test system: Ca^2+ channel; assay: CEREP LeadProfilingScreen2 radioligand binding; conditions: 10 μM, duplicate
Summary of the method: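 Test compound run at 10 μM in a commercial lead-profiling panel of 80 GPCRs, ion channels and transporters.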

[9] = test system: Caco-2; assay: Caco-2 permeability; type: in vitro ADME
[10] = Preliminary in vivo PK studies

## FC(F)(F)c1ccccc1-c1nc(NCc2cccs2)c2ccccc2n1 [Compound 1, N-(Thiophen-2-ylmethyl)-2-(2-(trifluoromethyl)phenyl)quinazolin-4-amine]
[1]
  change in Ub-PCNA (in words): dose-dependent increase in Ub-PCNA
[2]
  appreciable inhibition among 451 kinases: only one of 451 kinases
[3]
  activity against a small panel of DUBs: no significant activity
[4]
  effect on cell survival (in words): minimal

## FC(F)(F)c1cccc(-c2nc(NCc3ccc(-c4cccnc4)cc3)c3ccccc3n2)c1 [Compound 22]
[5]
  activity toward USP1/UAF1 (in words): inactivity

## FC(F)(F)c1ccc(-c2nc(NCc3ccc(-c4cccnc4)cc3)c3ccccc3n2)cc1 [Compound 23]
[5]
  activity toward USP1/UAF1 (in words): inactivity

## CC(C)c1ccccc1-c1nc(NCc2ccc(-c3cccnc3)cc2)c2occc2n1 [Compound 48, 2-(2-Isopropylphenyl)-N-(4-(pyridin-3-yl)benzyl)furo[3,2-d]pyrimidin-4-amine]
[4]
  reduction of colony formation: greater than 70%

## COc1cnc(-c2ccccc2C(C)C)nc1NCc1ccc(-c2cccnc2)cc1 [Compound 49, 2-(2-Isopropylphenyl)-5-methoxy-N-(4-(pyridin-3-yl)benzyl)pyrimidin-4-amine]
[4]
  reduction of colony formation: greater than 70%

## Cc1cnc(-c2ccccc2C(C)C)nc1NCC1CCN(C)CC1 [Compound 58]
[5]
  activity toward USP1/UAF1 (in words): complete loss of activity

## Cc1cnc(-c2ccccc2C(C)C)nc1NCC1CCN(c2cccnc2)CC1 [Compound 64, 2-(2-Isopropylphenyl)-5-methyl-N-((1-(pyridin-3-yl)piperidin-4-yl)methyl)pyrimidin-4-amine]
[1]
  change in Ub-PCNA (in words): dose-dependent increase in Ub-PCNA
  lowest concentration at which an increase in Ub-PCNA was observed: 1 µM
[4]
  reduction of colony formation: greater than 70%

## Cc1cnc(-c2ccccc2C(C)C)nc1NCc1ccc(-n2ccnc2)cc1 [Compound 69, N-(4-(1H-Imidazol-1-yl)benzyl)-2-(2-isopropylphenyl)-5-methylpyrimidin-4-amine]
[4]
  reduction of colony formation: greater than 70%

## Cc1cnc(-c2ccccc2C(C)C)nc1NCc1ccc(-n2ccnn2)cc1 [Compound 70, N-(4-(1H-1,2,3-Triazol-1-yl)benzyl)-5-methyl-2-(2-isopropylphenyl)pyrimidin-4-amine]
[6]
  stability in PBS buffer, assay buffer, pH 2, pH 9 (in words): stable
[7]
  stability in mouse plasma (in words): stable
[8]
  inhibition of Ca^2+ channel: > 50%
[9]
  Caco-2 (A→B) Papp: 22.98 10^–6 cm/s
[1]
  change in Ub-PCNA (in words): dose-dependent increase in Ub-PCNA
  lowest concentration at which an increase in Ub-PCNA was observed: 1 µM
[4]
  reduction of colony formation: greater than 70%
[10]
  clearance: > 70 mL/min/kg

## Cc1cnc(-c2ccccc2C2COC2)nc1NCc1ccc(-c2cccnc2)cc1 [Compound 72, 5-methyl-2-(2-(oxetan-3-yl)phenyl)-N-(4-(pyridin-3-yl)benzyl)pyrimidin-4-amine]
[5]
  activity toward USP1/UAF1 (in words): lost all activity

## Cc1cnc(-c2ccccc2C2COC2)nc1NCc1ccc(-n2ccnn2)cc1 [Compound 77, N-(4-(1H-1,2,3-Triazol-1-yl)benzyl)-5-methyl-2-(2-(oxetan-3-yl)phenyl)pyrimidin-4-amine]
[4]
  effect on cell survival (in words): no effect
[4]; Homo sapiens, NCI-H1299, read-out: EC50 cell survival (colony formation)
  EC50: > 25 µM
[5]
  activity toward USP1/UAF1 (in words): lost all activity

From article PMC4191588 (Journal of Medicinal Chemistry, 2014)
